# Reference: ChEMBL document CHEMBL1649522, “Effect of rifampin, a potent inducer of drug-metabolizing enzymes, on the pharmacokinetics of raltegravir” (Antimicrob Agents Chemother, 2009)
# Assays:
# Format in all cases: ADME, organism-based
# [1] = Cmin in healthy human at […], po BID for 14 days after 12 hrs in presence of […], po rifampin; settings: in vivo, read-out: Cmin
# Outline: (§1)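 Same subjects given raltegravir 800 mg orally every 12 h plus rifampin 600 mg orally once daily for 14 days. A light meal was taken 2 h before the day 14 morning dose. Plasma sampled 0–12 h postdose and assayed by HPLC-MS/MS. AUC0-12 by linear-up/log-down trapezoidal rule. Cmax, Tmax and C12 read directly.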
# [2] = AUC (0 to infinity) in healthy human at […], po administered as single dose; design: time infinity, route oral; settings: plasma
# Outline: (§2)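 Healthy male and female subjects (n=9), fasted 8 h before and 4 h after a single oral 400 mg raltegravir dose. Plasma sampled 0–48 h postdose and measured by liquid-liquid extraction then reverse-phase HPLC-MS/MS (LLOQ 2 ng/ml). AUC0-∞ from a biexponential fit plus linear/log trapezoidal rule. Cmax and Tmax read from the data. C12 taken at the nominal 12 h sample.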
# [3] = Cmax in healthy human at […], po BID for 14 days in presence of […], po rifampin; design: route oral; settings: in vivo; outline: as §1
# [4] = Cmax in healthy human at […], po administered as single dose in presence of […], po rifampin; design: route oral; settings: in vivo
# Outline: (§3)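 Same subjects after a washout of at least 4 days, given rifampin 600 mg orally once daily for 15 days. On day 14, a single fasted oral 400 mg raltegravir dose was given with rifampin. Plasma sampled 0–48 h postdose and assayed by HPLC-MS/MS. AUC0-∞ by biexponential fit plus trapezoidal rule. Cmax, Tmax and nominal 12 h C12 read directly.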
# [5] = Cmax in healthy human at […], po administered as single dose; design: route oral; settings: in vivo; outline: as §2
# [6] = Tmax in healthy human at […], po BID for 14 days in presence of […], po rifampin; settings: in vivo; outline: as §1
# [7] = Cmin in healthy human at […], po administered as single dose after 12 hrs; design: route oral; settings: in vivo, read-out: Cmin; outline: as §2
# [8] = Tmax in healthy human at […], po administered as single dose in presence of […], po rifampin; settings: in vivo; outline: as §3
# [9] = Terminal half life in healthy human at […], po administered as single dose; design: route oral; settings: in vivo, read-out: beta t1/2 (converted)
# Outline: (§4)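 Study 1: open-label two-period fixed-sequence design in healthy adults (nine completed). A single 400 mg oral dose was given fasted (8 h before, 4 h after), then after at least 4 days washout, 600 mg rifampin orally once daily for 15 days, with 400 mg raltegravir given on day 14. Plasma sampled 0–48 h; LC-MS/MS (LLOQ 2 ng/ml). Biexponential fit weighted 1/(predicted concentration)²; t1/2 = ln(2)/α or β.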
# [10] = Cmin in healthy human at […], po BID for 4 days after 12 hrs; design: route oral; settings: in vivo, read-out: Cmin
# Outline: (§5)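 Healthy male and female subjects given raltegravir 400 mg orally every 12 h for 4 days. A light meal was taken 2 h before the day 4 morning dose. Plasma sampled 0–12 h after that dose and assayed by HPLC-MS/MS (LLOQ 2 ng/ml). AUC0-12 by linear-up/log-down trapezoidal rule. Cmax, Tmax and nominal 12 h C12 read from the data.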
# [11] = AUC(0 to 12 hrs) in healthy human at […], po BID for 14 days in presence of […], po rifampin; design: time < 12 hr, route oral; settings: plasma; outline: as §1
# [12] = Terminal half life in healthy human at […], po administered as single dose in presence of […], po rifampin; settings: in vivo, read-out: beta t1/2 (converted); outline: as §4
# [13] = Primary phase half life in healthy human at […], po administered as single dose; design: route oral; settings: in vivo; outline: as §4
# [14] = AUC(0 to 12 hrs) in healthy human at […], po BID for 4 days; design: time < 12 hr, route oral; settings: plasma; outline: as §5
# [15] = Cmin in healthy human at […], po administered as single dose after 12 hrs in presence of […], po rifampin; settings: in vivo, read-out: Cmin; outline: as §3
# [16] = Primary phase half life in healthy human at […], po administered as single dose in presence of […], po rifampin; settings: in vivo; outline: as §4
# [17] = AUC (0 to infinity) in healthy human at […], po administered as single dose in presence of […], po rifampin; design: route oral, time infinity; settings: plasma; outline: as §3
compound,measurement,setting,value
Cc1nnc(C(=O)NC(C)(C)c2nc(C(=O)NCc3ccc(F)cc3)c(O)c(=O)n2C)o1 [RALTEGRAVIR],concentration at 12 h,[1],43.5 nM
same,AUC(0-inf),[2],27.6 µM·h
same,Cmax,[3],1950 nM
same,Cmax,[4],5340 nM
same,Cmax,[5],8610 nM
same,Tmax,[6],1.75 h
same,concentration at 12 h,[7],92.1 nM
same,Tmax,[8],3 h
same,half-life,[9],8.5 h
same,concentration at 12 h,[10],92.5 nM
same,AUC at 12 h,[11],5.85 µM·h
same,half-life,[12],9.6 h
same,half-life,[13],1.07 h
same,AUC at 12 h,[14],4.61 µM·h
same,concentration at 12 h,[15],36.3 nM
same,half-life,[16],0.93 h
same,AUC(0-inf),[17],16.5 µM·h
